Entries after “also recorded” stand apart in the source; their conditions may differ. Where no end group is shown, it is not given here. [ ]: non-standard residue; d: D form. Aib = CC(C)(N)C(=O)O
Legend:
[1] = system: Aβ1–42 toxicity in PC-12 cells; test: MTT cell viability assay, Aβ1–42 co-incubated with tetrapeptides; assay type: cell-based; details: calculated from OD570 of MTT assay in PC-12 cells
Outline: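 PC-12 cells were grown in F-12K with 5% FBS and 10% horse serum and used at 70% confluence. For the assay, medium was switched to F-12K with 10% FBS, and cells were seeded at 17 000/well overnight. Monomerized Aβ1–42 was added with test peptide (DMSO stock diluted in PBS; 1:1, 1:5, 1:10) for 6 h. MTT was then added for 4 h, followed by DMSO solubilization and OD570. Inhibition % = 100×(OD peptide+Aβ − OD Aβ)/(OD control − OD Aβ).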

[2] = system: Aβ1–40 toxicity for PC-12 cells; test: MTT cell viability assay with Aβ1–40; assay type: cell-based; details: data not shown
[3] = target: T1, Aβ1–42 (Homo sapiens, UniProt P05067); test: ThT fluorescence assay of Aβ1–42 aggregation; assay type: biochemical; details: Aβ1–42 2 μM + peptide 20 μM (1:10), Aβ1–42 alone = 100%, n = 3
Outline: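 Aβ1–42 (2 μM) was incubated with test peptide at 1:10 in wells containing ThT (2.5 μM, glycine-NaOH pH 8.5), at 37 °C with shaking at 200 rpm. Fluorescence (ex 445/em 485 nm) was read at intervals over 7 days. Blank was subtracted, and RFU was normalized to the Aβ1–42-alone rise over ThT alone (100%). Triplicates were averaged.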

[4] = target: T1, Aβ1–42; test: Circular dichroism secondary structure analysis of Aβ1–42; assay type: biochemical; details: CD, Aβ1–42/peptide 1:5, 12 h, 37 °C
Outline: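 Aβ1–42 (NaOH stock diluted to 20 μM in sodium phosphate buffer) mixed 1:5 with test peptide (TFE stock diluted to 100 μM), 12 h at 37 °C. Spectra taken at 0 and 12 h, 190–260 nm, 37 °C, 1 mm cell, 50 nm/min, 2 nm bandwidth, averaging 3 scans. Buffer blank and inhibitor-alone spectra subtracted, then deconvolution into secondary-structure percentages.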

[5] = target: T1, Aβ1–42; test: Electron microscopy; details: HRTEM and STEM, Aβ1–42/test peptide 1:5, 37 °C, 72 h
Outline: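 HFIP-treated Aβ1–42 (50 μM in 10 mM sodium phosphate buffer, pH 7.4) mixed in equal volumes with test or control tetrapeptide (250 μM, from DMSO stock) to give 1:5, then held 72 h at 37 °C. Peptides alone were imaged too. Samples were fixed on carbon-coated copper grids with 0.5% glutaraldehyde, washed in water, negatively stained with 2% uranyl acetate and imaged at 120 keV.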

[6] = Electron microscopy of tetrapeptides incubated alone; assay type: physicochemical; details: HRTEM and STEM, peptide alone in SPB pH 7.4, 37 °C, 72 h
Outline: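 Test peptide stock (5 mM in DMSO) diluted to 250 μM in 10 mM SPB, pH 7.4, and incubated alone at 37 °C for 72 h. A droplet is fixed on carbon-coated copper grids with 0.5% glutaraldehyde, washed with ultrapure water and negatively stained with 2% uranyl acetate. Grids are imaged by HRTEM/STEM at 120 keV.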

T1 sequence (P05067 672-713): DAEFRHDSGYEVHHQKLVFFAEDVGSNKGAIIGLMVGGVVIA

V[Aib]IA [compound 20]
inhibition (%) of Aβ1–42 (2 μM) ([1]; test peptide 2 μM): 0% | inhibition (%) of Aβ1–42 (2 μM) ([1]; test peptide 10 μM): 22.0% | inhibition of Aβ1–40 toxicity [2]: did not show inhibition; also recorded: lack of activity | RFU, time-dependent ThT study ([3]; at 24 h): 6% | RFU, time-dependent ThT study ([3]; at 3 days): 4% | RFU, time-dependent ThT study ([3]; at 5 days): 10.9% | RFU, time-dependent ThT study ([3]; at 7 days): 11.4% | random coil form of Aβ1–42 co-incubated with inhibitor ([4]; Aβ1–42 alone at 12 h 42.3%): 58.5% | β-sheet conformation of Aβ1–42 co-incubated with inhibitor ([4]; Aβ1–42 alone at 12 h 47.1%): 14.2% | morphology of Aβ1–42 aggregates upon co-incubation [5]: no such aggregates were formed | self-aggregation of peptide incubated alone [6]: did not exhibit any self-aggregation

— article PMC6645473 (ACS Omega, 2018)
